Shown is part of a subset that was picked to be rich in hits.
HEK293 NFkB inh = inhibitors of PMA/ionomycin-induced NF-kB reporter, primary screen, antigen receptor NF-kB inhibitor project, cell-based, HEK-293 luciferase reporter, luminescence; HEK-293 NF-kB luciferase reporter; inhibition, % at 3 µM; 62,000 compounds, 0.21% hits;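 active = inhibition above the mean of all tested compounds plus 3 SD, cut at about 40% in these data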;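 note: 0% = stimulated DMSO wells and 100% = 10 µM reference inhibitor 5653914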
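Material: HEK-293 cells with stable firefly luciferase reporter driven by four HIV NF-kB elements / Also added: PMA plus ionomycin mix as NF-kB-activating stimulus / Compound dosing: 3 µM once, 0.30% DMSO / Times: 1 h pretreatment, 16 h stimulation, 37 °C / Signal: luminescence / Evaluation: per-plate % inhibition versus controls / Benchmarks: DMSO and 10 µM reference inhibitor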
MMP-13 inhibitor = human MMP13 inhibitors, primary screen, biochemical, FRET peptide cleavage; Collagenase 3 (Homo sapiens), P45452; MMP-13 fTHP FRET cleavage, Mca fluorescence; inhibition, % at 4 µM; 65,000 compounds, 0.07% hits; AID 570, 2006;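 active = inhibition above the mean of compound-free control plate wells plus 3 SD, cut at about 14% in these data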;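 note: 0% = DMSO wells and 100% = wells with reference MMP-13 inhibitor after basal subtraction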
Calb biofilm kill = clotrimazole potentiators killing Candida biofilms, primary screen, with clotrimazole, Alamar Blue; C. albicans biofilm + clotrimazole; inhibition, % at 6 µM; 85,000 compounds, 0.14% hits; AID 834, 2007;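 active = inhibition above 20%; inactive = inhibition below 20%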;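 note: preformed 24 hr biofilms exposed to compound for 48 hr; 0% = biofilm without compound and 100% = blank killed by clotrimazole plus chlorhexidine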
TNAP act mid DEA = human TNAP enzyme activators, primary screen, biochemical, luminescent, intermediate phosphate acceptor level; Alkaline phosphatase, tissue-nonspecific isozyme (Homo sapiens), P05186; purified TNAP, CDP-star luminescence, 100 mM DEA, 30 min; hits give high values; scale: 0 levamisole-inhibited, 1 vehicle-only enzyme; activation factor at 20 µM; 64,000 tested, under 10 active; AID 813, 2007;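 active = activation factor of at least 2 at 20 µM, relative to controls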
Target sequence (P05186 whole entry, looked up): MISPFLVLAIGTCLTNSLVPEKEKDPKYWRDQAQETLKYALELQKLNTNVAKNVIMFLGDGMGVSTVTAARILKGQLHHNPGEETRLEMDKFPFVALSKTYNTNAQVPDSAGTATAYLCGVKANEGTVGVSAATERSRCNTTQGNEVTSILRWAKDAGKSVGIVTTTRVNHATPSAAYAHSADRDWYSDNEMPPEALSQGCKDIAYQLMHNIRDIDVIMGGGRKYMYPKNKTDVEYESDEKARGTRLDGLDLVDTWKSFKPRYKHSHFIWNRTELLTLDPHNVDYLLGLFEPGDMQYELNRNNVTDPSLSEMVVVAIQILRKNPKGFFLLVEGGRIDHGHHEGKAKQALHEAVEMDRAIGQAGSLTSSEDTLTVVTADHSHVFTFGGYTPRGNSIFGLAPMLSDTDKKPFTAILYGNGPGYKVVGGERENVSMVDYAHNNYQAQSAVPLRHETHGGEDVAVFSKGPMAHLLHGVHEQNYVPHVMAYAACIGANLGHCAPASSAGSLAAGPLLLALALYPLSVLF
Jurkat tox 60K = cytotoxicity toward Jurkat T cells, primary screen, cytotoxicity control, cell-based, Jurkat E6.1, 60K MLSMR library; Jurkat E6.1 viability, ATP luminescence, 48 h; inhibition, % at 4 µM; 56,000 compounds, 1.2% hits; AID 463, 2006;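 active = inhibition above the mean inhibition of all tested compounds plus 3 SD, cut at about 28% in these data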
Starred values were filed as active, the others as inactive; . = no result shown.

SMILES	HEK293 NFkB inh	MMP-13 inhibitor	Calb biofilm kill	TNAP act mid DEA	Jurkat tox 60K
COc1cc(NC(=O)c2cc(-c3cccs3)on2)cc(OC)c1OC	-8.4	3.4	3.2	0.9	63.8*
COc1cc2c(cc1OC)C(C)N(C(=O)c1cc3ccccc3o1)CC2 (centres undefined)	9.3	4.3	8.5	1	28.3*
O=C(Cn1cc(C(=O)c2ccco2)c2ccccc21)Nc1ccccc1	.	.	2.0	.	.
COc1ccc(C2c3c(oc4c(C)cc(C)cc4c3=O)C(=O)N2Cc2cccnc2)cc1OC (centres undefined)	20.2	-7.8	1.2	0.9	4.7
Cc1cc(S(=O)(=O)Nc2cc(C)c(O)c(C)c2)c(C)s1	.	.	4.5	.	.
Cc1ccc(-c2c(C(=O)N3CCOCC3)oc(=O)c3ccccc23)cc1	0.3	-1.6	27.0*	0.9	-1.2
CC(=O)c1cn(CC(=O)Nc2ccccc2)c2ccccc12	17.8	-5.0	6.0	1	37.2*
CCOC(=O)N1CCN(c2c(NCc3cccs3)c(=O)c2=O)CC1	10.3	1.8	2.6	0.9	36.7*
CC(=O)c1sc(NC(=O)C2(F)C(F)(F)C(F)(F)C(F)(F)C(F)(F)C2(F)F)nc1C	90.4*	-4.6	5.9	1	89.5*
COC(=O)c1cn(NC(=O)c2cccc(N(C)C)c2)c(=O)c2ccccc12	17.1	0.4	.	1	.
CC(C)NC(=O)COc1ccc(Cl)cc1Cl	.	.	-1.8	.	.
COc1ccc(Cl)cc1NC(=O)CSc1nnc(CN2CCOCC2)n1-c1ccc(Cl)cc1	.	.	-4.3	.	.
CCOc1ccc2nc(-c3ccccc3)[nH]c2c1	-31.8	-222.1	6.4	0.8	76.1*
COc1ccccc1-c1cc(C(=O)Nc2ccccc2SC)no1	4.1	-14.3	2.5	0.9	-5.8
COc1ccc(-c2cc3nc4n(c(=O)c3s2)CCOC4)cc1	.	-193.1	.	0.9	.
COc1ccc(NC2C=CS(=O)(=O)C2)c(OC)c1 (centres undefined)	12.5	1.0	23.7*	0.9	0.5
COC(=O)c1c(N)sc(C(C)=O)c1C	-3.0	4.8	6.2	1	-2.5
CC(=O)Nc1ccccc1NC(=O)CN(C)S(=O)(=O)c1ccc(C)cc1	12.2	1.1	7.1	0.9	-8.0
Cc1ccc2c(c1)nnn2C1CCN(S(=O)(=O)c2ccc(C(=O)N3C(C)CCCC3C)cc2)CC1 (centres undefined)	13.7	1.6	3.9	0.8	43.4*
COc1cc2[nH]c(=O)n(CCC(=O)NC3CCCC3)c(=O)c2cc1OC	20.2	-9.9	-1.3	1	-4.0
CCOC(=O)c1c(C)c(C(=O)Nc2ccc3c(c2)OCO3)c(C)n1C	1.2	1.3	0.0	1	-0.3
COc1ccc(OCC(=O)Nc2ccccc2O)cc1	.	.	81.8*	.	.
COc1ccc(C(=O)n2c(-c3ccco3)nc3ccccc32)cc1	23.3	2.7	1.4	0.9	77.7*
COc1ccccc1NC(=O)COc1ccccc1	.	.	-1.8	.	.
COc1ccc(Cn2nc(C)n(N(C)c3ncc(C(F)(F)F)cc3Cl)c2=O)cc1	.	.	4.3	.	.
SMILES	HEK293 NFkB inh	MMP-13 inhibitor	Calb biofilm kill	TNAP act mid DEA	Jurkat tox 60K
Cc1nn(Cc2c(Cl)cccc2Cl)c(C)c1NC(=O)c1cc(C(C)C)on1	44.4*	-9.2	2.3	0.9	44.9*
CSc1cccc(NC(=O)CN(c2cccc(C)c2)S(C)(=O)=O)c1	.	.	-2.0	.	.
COc1ccccc1-c1cc(C(=O)Nc2cccnc2)no1	22.8	-4.9	.	1	72.5*
COc1ccc(NC(=O)c2cc(-c3ccccc3OC)on2)cc1	18.4	0.7	.	0.9	92.3*
Cc1csc(SCC(=O)Nc2sc3c(c2C#N)CCC3)n1	.	.	5.7	.	.
COc1ccc(S(=O)(=O)NCc2cn3c(C)csc3n2)cc1F	-4.5	-0.7	21.3*	0.9	-7.6
O=C(CSc1nnnn1-c1ccc2c(c1)OCO2)NCc1ccccc1	15.9	4.8	3.3	1	58.4*
O=C(Nc1ccccc1C(F)(F)F)N1CCCCCC1	19.5	7.5	7.4	0.9	9.2
Cn1c(C(=O)NCc2cccs2)cc2oc3ccccc3c21	18.9	-0.7	.	0.9	28.8*
CCOC(=O)N1CCC(NC(=O)C(NC(=O)C2CCC(C)CC2)C(C)CC)CC1 (centres undefined)	.	.	0.0	.	.
Cc1ccccc1C(=O)c1cccn1CC(=O)NCCN1CCN(c2cccc(C)c2C)CC1	.	.	2.6	.	.
Cc1nc2sc3c(c2c2nc(-c4ccco4)nn12)CC(C)(C)OC3	21.9	1.9	-5.2	1	7.9
COc1cccc(OCc2nc3ncc(Br)cc3[nH]2)c1	25.0	1.3	3.3	1	64.6*
Cc1ccc(Oc2ccc(S(=O)(=O)N3CCOCC3)cc2C(N)=O)c(-n2nc3ccccc3n2)c1	28.3	-43.8	7.1	0.9	87.0*
Cc1cc2nnc(SCC(=O)NCc3cccs3)n2c2ccccc12	.	.	4.6	.	.
COc1cccc(-c2cc(C(=O)Nc3cccc(O)c3)no2)c1	20.4	-0.8	.	1	48.6*
CCc1nc2ccccc2c(=O)n1CCCCn1c(CC)nc2ccccc2c1=O	14.9	6.2	5.7	0.9	10.9
Cc1cc(NC(=O)COc2cccc(Oc3ccccc3)c2)no1	-3.6	-5.4	.	0.8	49.7*
Cc1sc2c(c1C)c(=O)nc1scc(C)n12	.	.	-1.8	.	.
COc1ccc(CCn2c(-c3ccco3)nc3nc4ccccc4nc32)cc1	12.6	-10.7	-1.5	0.8	9.9
COc1cc(C2c3c(oc4c(C)cc(C)cc4c3=O)C(=O)N2Cc2cccnc2)ccc1O (centres undefined)	11.3	31.9*	-0.8	0.9	0.1
COc1ccc(-c2nc3cc(NC(=O)Cc4ccc(OC)c(OC)c4)ccc3o2)cc1	7.7	-107.0	9.5	0.9	72.7*
O=C(Nc1nc2ccccc2[nH]1)c1ccccc1F	60.7*	1.6	.	1	51.7*
CCNc1ccc(C(=O)OCC)cc1NC(=O)c1cc(S(=O)(=O)N2CCOCC2)ccc1C	18.2	-3.0	3.6	0.9	.
Cc1cc(C(=O)Nc2c(C)nn(Cc3c(Cl)cccc3Cl)c2C)no1	-22.1	4.1	8.9	1	24.3
Cc1cc(C(=O)Nc2sc3c(c2C#N)CCC3)no1	-44.5	0.8	3.4	1	44.8*
COc1ccccc1N1CCN(C(=O)CSc2nnc3n2C(C)(C)Cc2ccccc2-3)CC1	17.9	-12.1	6.0	0.9	60.5*
Cc1ccnc(SCC(=O)Nc2sc3c(c2C#N)CCCC3)n1	24.2	-7.2	3.0	0.9	90.2*
Cc1cccc(N2C(=O)CSC2c2cccnc2)c1 (centres undefined)	.	.	-4.0	.	.
